Laboratory results as given in ChEMBL document CHEMBL1212766, “Dose escalation study of the safety, tolerability, and pharmacokinetics of nemonoxacin (TG-873870), a novel potent broad-spectrum nonfluorinated quinolone, in healthy volunteers” (Antimicrob Agents Chemother, 2010).
≈ marks a conversion by molar mass, not a printed value.

Columns and labels:
Homo sapiens [1] = test: Toxicity in healthy human assessed as occurrence of nausea at 500 […], po; assay type: organism-based; design: route oral; conditions: in vivo
Homo sapiens [2] = test: Toxicity in healthy human assessed as occurrence of pruritus at 25 […], po; assay type: organism-based; design: route oral; conditions: in vivo
Homo sapiens [3] = test: Toxicity in healthy human assessed as occurrence of nausea at 1000 […], po; assay type: organism-based; design: route oral; conditions: in vivo
Homo sapiens [4] = test: Toxicity in healthy human assessed as occurrence of erythema at 250 […], po; assay type: organism-based; design: route oral; conditions: in vivo
Homo sapiens [5] = test: Toxicity in healthy human assessed as occurrence of erythema at 500 […], po; assay type: organism-based; design: route oral; conditions: in vivo
[6] = Clearance in healthy human assessed as recovery of unchanged drug in urine at 1000 […], po administered as single dose; assay type: ADME, organism-based; design: route oral; conditions: read-out: Recovered in urine
Procedure, shortened: (§1)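 Healthy volunteers, six on drug per cohort, fasted 10 h and given one oral dose with 240 ml water, then fasted 4 h more. Urine was pooled over intervals from 0-2 to 72-96 h and stored at about −70°C. Drug was measured by solid-phase extraction and LC-MS/MS (LLOQ 200 ng/ml), giving the percent of dose recovered unchanged. Values are means (SD).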

Homo sapiens [7] = test: Clearance in healthy human at 1500 mg, po administered as single dose; conditions: in vivo
Homo sapiens [8] = test: Toxicity in healthy human assessed as occurrence of pruritus at 50 […], po; assay type: organism-based; design: route oral; conditions: in vivo
Staphylococcus aureus [9] = test: Antimicrobial activity against methicillin-sensitive Staphylococcus aureus; assay type: functional
Staphylococcus aureus [10] = test: Ratio of fAUC to MIC90 for methicillin-resistant Staphylococcus aureus; assay type: functional
Procedure, shortened: (§2)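 Fasted healthy adults got a single oral 500 mg dose with 240 ml water. Plasma was sampled predose to 96 h and assayed by LC-MS/MS (5–5,000 ng/ml). Cmax was read from individual profiles, and AUC0-∞ came from linear trapezoid plus extrapolation. Free fraction was measured by ultrafiltration (30,000 MWCO) of 0.5 and 6 h plasma. Free exposure was divided by the isolate MIC90.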

Homo sapiens [11] = test: Toxicity in healthy human assessed as occurrence of contact dermatitis at 250 […], po; assay type: organism-based; design: route oral; conditions: in vivo
Procedure, shortened: (§3)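 Randomized, double-blind, placebo-controlled single ascending oral doses in healthy volunteers (cohorts of 6 active, 2 placebo; 25–1,500 mg). After a 10-h fast, dose given with 240 ml water; fasting continued 4 h. Subjects were confined to 96 h postdose. AEs were recorded throughout dosing and at follow-up, reported as number and percentage of subjects with events per treatment.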

Homo sapiens [12] = test: AUC (0 to infinity) in healthy human at 50 mg/kg, po administered as single dose; assay type: ADME, organism-based, Plasma; design: time infinity, route oral; conditions: in vivo
Homo sapiens [13] = test: Terminal volume of distribution in healthy human at 500 mg, po administered as single dose; conditions: in vivo
[14] = Cmax in healthy human at 125 mg, po administered as single dose; conditions: in vivo
[15] = Clearance in healthy human assessed as recovery of unchanged drug in urine at 500 mg, po administered as single dose; conditions: read-out: Recovered in urine
Homo sapiens [16] = test: Toxicity in healthy human assessed as occurrence of contact dermatitis at 500 […], po; assay type: organism-based; design: route oral; conditions: in vivo
Homo sapiens [17] = test: Toxicity in healthy human assessed as occurrence of erythema at 50 […], po; assay type: organism-based; design: route oral; conditions: in vivo
Homo sapiens [18] = test: Toxicity in healthy human assessed as occurrence of abdominal pain at 50 […], po; assay type: organism-based, Abdomen; design: route oral; conditions: in vivo
Procedure, shortened: (§4)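 Double-blind, placebo-controlled single ascending oral dose; two placebo and six active subjects per cohort. Adverse events were recorded throughout the dosing period and at follow-up, with confinement to 96 h after dosing. Results are reported as number and percentage of subjects with the event (n/N × 100).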

[19] = Terminal phase elimination half-life in healthy human at 125 […], po administered single dose; assay type: ADME, organism-based; design: route oral; conditions: in vivo
Procedure, shortened: (§5)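 After one fasted oral dose (six healthy subjects per cohort), plasma was sampled from 0.5 to 96 h and assayed by LC-MS/MS (LLOQ 5 ng/ml). λz came from least-squares regression on at least the last three log-concentration points, and t1/2 = 0.693/λz. Values are means (SD).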

Homo sapiens [20] = test: Toxicity in healthy human assessed as occurrence of ear pain at 125 […], po; assay type: organism-based; design: route oral; conditions: in vivo
Homo sapiens [21] = test: Terminal volume of distribution in healthy human at 250 mg, po administered as single dose; conditions: in vivo
[22] = Clearance in healthy human assessed as recovery of unchanged drug in urine at 1500 […], po administered as single dose; assay type: ADME, organism-based; design: route oral; conditions: read-out: Recovered in urine; procedure, shortened: as §1
Staphylococcus aureus [23] = test: Ratio of fAUC to MIC90 for methicillin-sensitive Staphylococcus aureus; assay type: functional; procedure, shortened: as §2
Homo sapiens [24] = test: Toxicity in healthy human assessed as occurrence of pustular rashes at 1000 […], po; assay type: organism-based; design: route oral; conditions: in vivo
[25] = Terminal phase elimination half-life in healthy human at 50 […], po administered single dose; assay type: ADME, organism-based; design: route oral; conditions: in vivo; procedure, shortened: as §5
Homo sapiens [26] = test: Clearance in healthy human at 25 […], po administered as single dose; assay type: ADME, organism-based; design: route oral; conditions: in vivo
Procedure, shortened: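 Randomized, double-blind, placebo-controlled single ascending oral dose in fasted healthy subjects (six on drug per cohort, with 240 ml water). Plasma sampled predose through 96 h and assayed by validated LC-MS/MS over 5–5,000 ng/ml. Oral clearance (CL_o) came from noncompartmental analysis, with AUC_0-∞ from linear trapezoids plus C_last/λz. Values are means (SD).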

Homo sapiens [27] = test: Toxicity in healthy human assessed as occurrence of ear pain at 500 […], po; assay type: organism-based; design: route oral; conditions: in vivo
Homo sapiens [28] = test: Toxicity in healthy human assessed as occurrence of abdominal pain at 25 […], po; assay type: organism-based, Abdomen; design: route oral; conditions: in vivo; procedure, shortened: as §4
Streptococcus pneumoniae [29] = test: Ratio of fCmax to MIC90 for penicillin-resistant Streptococcus pneumoniae; assay type: functional; procedure, shortened: as §2
Homo sapiens [30] = test: Toxicity in healthy human assessed as occurrence of headache at 250 […], po; assay type: organism-based; design: route oral; conditions: in vivo
[31] = Cmax in healthy human at 1500 mg, po administered as single dose; conditions: in vivo
Homo sapiens [32] = test: AUC (0 to infinity) in healthy human at 1500 mg, po administered as single dose; conditions: in vivo
[33] = Terminal phase elimination half-life in healthy human at 1000 mg, po administered single dose; conditions: in vivo
Homo sapiens [34] = test: Terminal volume of distribution in healthy human at 25 mg, po administered as single dose; conditions: in vivo
Homo sapiens [35] = test: Toxicity in healthy human assessed as occurrence of oral hypoesthesia at 125 […], po; assay type: organism-based; design: route oral; conditions: in vivo
Homo sapiens [36] = test: Toxicity in healthy human assessed as occurrence of contact dermatitis at 125 […], po; assay type: organism-based; design: route oral; conditions: in vivo; procedure, shortened: as §3
Homo sapiens [37] = test: Toxicity in healthy human assessed as occurrence of pruritus at 250 […], po; assay type: organism-based; design: route oral; conditions: in vivo
Streptococcus pneumoniae [38] = test: Antimicrobial activity against ciprofloxacin-resistant Streptococcus pneumoniae; assay type: functional
Homo sapiens [39] = test: AUC (0 to infinity) in healthy human at 250 […], po administered as single dose; assay type: ADME, organism-based, Plasma; design: time infinity, route oral; conditions: in vivo
[40] = Tmax in healthy human at 250 mg, po administered as single dose; conditions: in vivo

Question: Which Activity (Homo sapiens [1]) does the source give for `COc1c(N2C[C@@H](C)C[C@H](N)C2)ccc2c(=O)c(C(=O)O)cn(C3CC3)c12` [NEMONOXACIN] here?
Answer: Its Activity is 0%.

Question: And the Activity (Homo sapiens [2])?
Answer: The Activity was 0%.

Question: What about the Activity (Homo sapiens [3]) of the same compound?
Answer: The Activity was 0%.

Question: And the Activity (Homo sapiens [4])?
Answer: The Activity was 0%.

Question: What about the Activity (Homo sapiens [5]) of the same compound?
Answer: The Activity was 0%.

Question: And the dose excreted [6]?
Answer: Its dose excreted is 36.5%.

Question: And the CL (Homo sapiens [7])?
Answer: Its CL is 3 mL/min/kg.

Question: And the Activity (Homo sapiens [8])?
Answer: Its Activity is 17%.

Question: What about the MIC90 (Staphylococcus aureus [9]) of the same compound?
Answer: Its MIC90 is 0.12 µg/mL (≈ 0.323 µM).

Question: And the Ratio (Staphylococcus aureus [10])?
Answer: The Ratio was 453.

Question: What about the Activity (Homo sapiens [11]) of the same compound?
Answer: The Activity was 0%.

Question: And the AUC (Homo sapiens [12])?
Answer: Its AUC is 2990 ng·h/mL.

Question: What about the Vbeta (Homo sapiens [13]) of the same compound?
Answer: Its Vbeta is 4.25 L/kg.

Question: What about the Cmax [14] of the same compound?
Answer: The Cmax was 1220 ng/mL.

Question: What about the dose excreted [15] of the same compound?
Answer: The dose excreted was 34.1%.

Question: What about the Activity (Homo sapiens [16]) of the same compound?
Answer: Its Activity is 0%.

Question: And the Activity (Homo sapiens [17])?
Answer: Its Activity is 0%.

Question: And the Activity (Homo sapiens [18])?
Answer: Its Activity is 0%.

Question: What about the half-life [19] of the same compound?
Answer: Its half-life is 11.1 h.

Question: And the Activity (Homo sapiens [20])?
Answer: The Activity was 0%.

Question: And the Vbeta (Homo sapiens [21])?
Answer: Its Vbeta is 3.58 L/kg.

Question: And the dose excreted [22]?
Answer: The dose excreted was 37.6%.

Question: What about the Ratio (Staphylococcus aureus [23]) of the same compound?
Answer: The Ratio was 227.

Question: And the Activity (Homo sapiens [24])?
Answer: Its Activity is 0%.

Question: What about the half-life [25] of the same compound?
Answer: Its half-life is 8.49 h.

Question: And the CL (Homo sapiens [26])?
Answer: The CL was 5 mL/min/kg.

Question: What about the Activity (Homo sapiens [27]) of the same compound?
Answer: The Activity was 0%.

Question: And the Activity (Homo sapiens [28])?
Answer: Its Activity is 0%.

Question: And the Ratio (Streptococcus pneumoniae [29])?
Answer: Its Ratio is 95.

Question: What about the Activity (Homo sapiens [30]) of the same compound?
Answer: Its Activity is 0%.

Question: And the Cmax [31]?
Answer: The Cmax was 12100 ng/mL.

Question: And the AUC (Homo sapiens [32])?
Answer: Its AUC is 117840 ng·h/mL.

Question: What about the half-life [33] of the same compound?
Answer: Its half-life is 16.4 h.

Question: What about the Vbeta (Homo sapiens [34]) of the same compound?
Answer: The Vbeta was 4.21 L/kg.

Question: What about the Activity (Homo sapiens [35]) of the same compound?
Answer: The Activity was 0%.

Question: What about the Activity (Homo sapiens [36]) of the same compound?
Answer: The Activity was 33%.

Question: And the Activity (Homo sapiens [37])?
Answer: Its Activity is 0%.

Question: What about the MIC90 (Streptococcus pneumoniae [38]) of the same compound?
Answer: The MIC90 was 0.12 µg/mL (≈ 0.323 µM).

Question: What about the AUC (Homo sapiens [39]) of the same compound?
Answer: The AUC was 15450 ng·h/mL.

Question: What about the Tmax [40] of the same compound?
Answer: The Tmax was 0.92 h.
